From BindingDB's records for doi:10.1016/j.ejmech.2008.02.028 (Institute of Chemical Technology, 2008) come the findings set out here.

Molecules are shown by their SMILES.

For the test, the target named is Glutathione hydrolase 1 proenzyme (Homo sapiens, UniProt P19440). Kind of test: Inhibition of gamma-glutamyltranspeptidase by colorimetric assay. In outline:
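Colorimetric read-out at 405 nm by a standard procedure. IC50 is the […] giving 50% inhibition of enzyme activity. Values are the average of three independent experiments (n = 3).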

Chain of Glutathione hydrolase 1 proenzyme (P19440 1-380 limits assumed): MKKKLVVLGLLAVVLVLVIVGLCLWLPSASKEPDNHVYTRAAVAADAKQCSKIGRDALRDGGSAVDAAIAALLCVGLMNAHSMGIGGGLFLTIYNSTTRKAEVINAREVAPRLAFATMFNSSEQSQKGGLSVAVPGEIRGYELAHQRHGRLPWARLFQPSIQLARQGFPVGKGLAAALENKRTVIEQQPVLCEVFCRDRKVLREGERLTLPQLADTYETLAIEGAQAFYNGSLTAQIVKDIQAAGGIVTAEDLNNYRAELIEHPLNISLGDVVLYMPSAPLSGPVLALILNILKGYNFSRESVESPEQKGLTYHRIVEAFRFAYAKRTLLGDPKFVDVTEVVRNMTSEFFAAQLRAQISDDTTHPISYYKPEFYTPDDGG
Chain of Glutathione hydrolase 1 proenzyme (P19440 381-569 limits assumed): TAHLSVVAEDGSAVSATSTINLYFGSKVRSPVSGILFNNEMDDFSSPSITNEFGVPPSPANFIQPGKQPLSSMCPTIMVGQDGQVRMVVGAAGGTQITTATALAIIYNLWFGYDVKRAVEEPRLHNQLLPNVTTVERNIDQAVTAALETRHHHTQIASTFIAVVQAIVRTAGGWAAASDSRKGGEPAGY

`CNC(=O)C1=C(C)C2Sc3ccccc3N=C2C(C(=O)NC)C1c1ccc2c(c1)OCO2` (configuration not stated) [2-(1,3-Benzodioxol-5-yl)-N,N',4-trimethyl-2,10-dihydro-1H-phenothiazine-1,3-dicarboxamide] registered an IC50 greater than 30 µM. The same measure for `CNC(=O)C1=C(C)C2Sc3ccccc3N=C2C(C(=O)NC)C1c1ccccc1OC` (configuration not stated) [2-(2-Methoxyphenyl)-N,N',4-trimethyl-2,10-dihydro-1H-phenothiazine-1,3-dicarboxamide]: greater than 30 µM.

Broadly, the IC50 is the concentration needed to halve the response being measured. A high value points to weaker potency.
